Data as given in ChEMBL document CHEMBL1133727, “Structure-activity relationships in a series of bisquaternary bisphthalimidine derivatives modulating the muscarinic M(2)-receptor allosterically” (J Med Chem, 2000).

Tests used:
[1] = Partition coefficient (logP); assay type: physicochemical; details: octanol/water
[2] = target: T1, Muscarinic acetylcholine receptor M2 (Sus scrofa, UniProt P06199); test: Inhibition of [3H]- N-methyl-scopolamine ([3H]NMS) dissociation from porcine cardiac M2-receptors; details: read-out: Log 1/EC50 (converted)
T1 sequence (P06199 whole entry): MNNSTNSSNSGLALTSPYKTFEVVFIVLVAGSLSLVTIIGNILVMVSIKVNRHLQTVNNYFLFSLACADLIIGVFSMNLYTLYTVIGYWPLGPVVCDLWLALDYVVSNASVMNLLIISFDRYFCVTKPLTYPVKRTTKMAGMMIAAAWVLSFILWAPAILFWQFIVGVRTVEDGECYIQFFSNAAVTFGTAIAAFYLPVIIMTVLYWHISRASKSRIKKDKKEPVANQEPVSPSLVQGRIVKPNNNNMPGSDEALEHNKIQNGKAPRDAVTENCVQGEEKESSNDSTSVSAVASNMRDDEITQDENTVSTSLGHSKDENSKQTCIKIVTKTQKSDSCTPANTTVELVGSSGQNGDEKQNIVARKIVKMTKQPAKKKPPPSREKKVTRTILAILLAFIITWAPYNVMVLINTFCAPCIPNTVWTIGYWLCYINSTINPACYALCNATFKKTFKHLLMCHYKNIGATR
Outline: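 Porcine heart ventricular myocardium homogenate, stored at −80 °C. Membranes preincubated 30 min with [3H]NMS in 3 mM MgHPO4, 50 mM Tris, pH 7.3, 37 °C. Dissociation started with 1 µM atropine, with or without test compound. Bound ligand collected by filtration and counted by liquid scintillation. Monoexponential fit gave apparent k−1; EC50 for k−1 reduced to 50% of control, from four-parameter logistic fit.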

logP [1] | EC50 [2] [nM] | Compound
2.07 | 2290 | CCOC1c2ccccc2C(=O)N1CCC[N+](C)(C)CCCCCC[N+](C)(C)CCCN1C(=O)c2ccccc2C1OCC (centres undefined)
2.92 | 1260 | CC(C)SC1c2ccccc2C(=O)N1CCC[N+](C)(C)CCCCCC[N+](C)(C)CCCN1C(=O)c2ccccc2C1SC(C)C (centres undefined)
2.48 | 1580 | CC(C)OC1c2ccccc2C(=O)N1CCC[N+](C)(C)CCCCCC[N+](C)(C)CCCN1C(=O)c2ccccc2C1OC(C)C (centres undefined)
1.72 | 6760 | COC1c2ccccc2C(=O)N1CCC[N+](C)(C)CCCCCC[N+](C)(C)CCCN1C(=O)c2ccccc2C1OC (centres undefined)

The remaining lines, values behind:

Compound | logP [1] | EC50 [2] [nM]
C[N+](C)(CCCCCC[N+](C)(C)CCCN1Cc2ccccc2C1=O)CCCN1Cc2ccccc2C1=O | 1.55 | 2000
C[N+](C)(CCCCCC[N+](C)(C)CCCN1C(=O)c2ccccc2/C1=C\c1ccccc1)CCCN1C(=O)c2ccccc2/C1=C/c1ccccc1 | 2.96 | 66.1
C[N+](C)(CCCCCC[N+](C)(C)CCCN1C(=O)c2ccccc2/C1=C\c1ccccc1)CCCN1C(=O)c2ccccc2/C1=C\c1ccccc1 | 2.96 | 70.8
C[N+](C)(CCCCCC[N+](C)(C)CCCN1C(=O)c2ccccc2C1O)CCCN1C(=O)c2ccccc2C1O (centres undefined) | 1.45 | 6030
C[N+](C)(CCCCCC[N+](C)(C)CCCN1C(=O)c2ccccc2C1Cc1ccccc1)CCCN1C(=O)c2ccccc2C1Cc1ccccc1 (centres undefined) | 3.65 | 1000
C[N+](C)(CCCCCC[N+](C)(C)CCCN1C(=O)c2ccccc2C1c1ccccc1)CCCN1C(=O)c2ccccc2C1c1ccccc1 (centres undefined) | 3.4 | 794
C[N+](C)(CCCCCC[N+](C)(C)CCCN1C(=O)c2ccccc2/C1=C/c1ccccc1)CCCN1C(=O)c2ccccc2/C1=C/c1ccccc1 | 2.96 | 85.1
C[N+](C)(CCCCCC[N+](C)(C)CCCN1C(=O)c2ccccc2C1=O)CCCN1C(=O)c2ccccc2C1=O | 1.46 | 1410
